Tests used:
A549 = test: Cytotoxicity against human A549 cells assessed as cell viability after 72 hrs by MTT assay; type: functional, cell-based; conditions: A549, 72 h
Outline: (§1)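 Cells were grown at 37 °C in humidified 5% CO2/95% air. DU145 and A549 were kept in DMEM with 10% FCS, glutamine and nonessential amino acids. LNCaP, KB and M14 were kept in RPMI with 10% FCS, and Caco2 in MEM with 10% FCS. For the MTT assay, 1 × 10^4 cells were seeded per well and preincubated 24 h, then treated 72 h (DMSO ≤0.1%). MTT (0.5% in PBS) was added 4 h before the end, formazan was dissolved in DMSO, and OD was read at 550 nm. Triplicates were run.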

LNCaP = test: Cytotoxicity against human LNCAP cells assessed as cell viability after 72 hrs by MTT assay; type: functional, cell-based; outline: as §1
M14 = test: Cytotoxicity against human M14 cells assessed as cell viability after 72 hrs by MTT assay; type: functional, cell-based; conditions: M14, 72 h; outline: as §1
[1] = Cytotoxicity against human fibroblasts assessed as cell viability after 72 hrs by MTT assay relative to control; type: cell-based, Fibroblast; set-up: concentration or dose not given beside the values; conditions: read-out: Activity
KB = test: Cytotoxicity against human KB cells assessed as cell viability after 72 hrs by MTT assay; type: functional, cell-based; outline: as §1
DU-145 = test: Cytotoxicity against human DU145 cells assessed as cell viability after 72 hrs by MTT assay; type: functional, cell-based; conditions: DU-145, 72 h; outline: as §1
Caco-2 = test: Cytotoxicity against human Caco2 cells assessed as cell viability after 72 hrs by MTT assay; type: functional, cell-based; conditions: Caco-2, 72 h; outline: as §1

Row | SMILES | IC50 (A549) | IC50 (LNCaP) | IC50 (M14) | viability at 72 h [1] | IC50 (KB) | IC50 (DU-145) | IC50 (Caco-2)
1 | CC(=O)n1cc(/C=C(/C(=O)O)c2ccc(Cl)cc2)c2cc(OCc3ccccc3)ccc21 | 52.3 µM | > 100 µM | > 100 µM | 85% | > 100 µM | 1.13 µM | –
2 | CC(=O)n1cc(/C=C(/C(=O)O)c2ccccc2)c2cc(OCc3ccccc3)ccc21 | 57.5 µM | > 100 µM | > 100 µM | 85% | 55.5 µM | 26.7 µM | –
3 | COc1ccc(/C(=C\c2cn(C(C)=O)c3ccc(OCc4ccccc4)cc23)C(=O)O)cc1OC | 54.8 µM | > 100 µM | 65.5 µM | 85% | 96.7 µM | 1.05 µM | –
4 | COc1ccc(/C(=C\c2c[nH]c3ccccc23)C(N)=O)cc1 | – | – | 53 µM | 85% | 86.2 µM | 40 µM | > 100 µM
5 | COc1ccc(Cn2cc(/C=C(/C(=O)O)c3ccccc3)c3cc(OCc4ccccc4)ccc32)cc1 | 1 µM | 38.2 µM | 64.5 µM | 85% | 97 µM | 0.86 µM | –
6 | NC(=O)/C(=C/c1c[nH]c2ccc(OCc3ccccc3)cc12)c1ccccc1 | – | – | > 100 µM | 85% | 40.3 µM | 30.9 µM | > 100 µM
7 | NC(=O)/C(=C/c1c[nH]c2ccccc12)c1ccccc1 | – | – | 45.4 µM | 85% | > 100 µM | 33.3 µM | > 100 µM
8 | COc1cc(/C(=C\c2cn(C(C)=O)c3ccc(OCc4ccccc4)cc23)C(=O)O)cc(OC)c1OC | 89.1 µM | 59.6 µM | 57.1 µM | 85% | > 100 µM | 0.95 µM | –
9 | COc1ccc(/C(=C\c2c[nH]c3ccccc23)C(=O)O)cc1 | – | – | > 100 µM | 85% | > 100 µM | > 100 µM | > 100 µM
10 | COc1ccc(/C(=C\c2c[nH]c3ccc(OCc4ccccc4)cc23)C(=O)O)cc1 | – | – | 58.4 µM | 85% | 38.5 µM | 38.1 µM | > 100 µM

From ChEMBL document CHEMBL2417450, “Antitumor properties of substituted (αE)-α-(1H-indol-3-ylmethylene)benzeneacetic acids or amides” (Bioorg Med Chem, 2013)
